The results in this text go back to ChEMBL document CHEMBL1781998, “Synthesis and biological evaluation of boron peptide analogues of Belactosin C as proteasome inhibitors” (Bioorg Med Chem Lett, 2009).

In assay [1] the test system is HeLa. Put plainly: Growth inhibition of human HeLa cells after 72 hrs by MTT assay. The class given is functional, cell-based. An outline of the steps:
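HeLa cells incubated for 72 h with a range of compound concentrations; viability read by MTT assay and used to derive IC50.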

Assay [2] is described as follows: Inhibition of caspase-like activity of human erythrocyte 20S proteasome using Z-LLE-AMC substrate incubated at 37 degC for 1 hr by fluorometric assay. An outline of the steps: (§1)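 Compound combined with 75 µM fluorogenic substrate in 20 mM Tris pH 8.0, 0.5 mM EDTA, 0.035% SDS. Reaction started with 50 ng of purified human erythrocyte 20S proteasome and run 1 h at 37 °C. Stopped with 20 mM Tris pH 8.9, 0.5% SDS; released AMC read at 365 nm excitation / 460 nm emission.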

Assay [3] is described as follows: Inhibition of chymotrypsin-like activity of human erythrocyte 20S proteasome using Suc-LLVY-AMC substrate incubated at 37 degC for 1 hr by fluorometric assay. An outline of the steps: as §1
The nature of assay [4]: Inhibition of trypsin-like activity of human erythrocyte 20S proteasome using Boc-LLR-AMC substrate incubated at 37 degC for 1 hr by fluorometric assay. The note with it: in the assay text read “Boc-LRR-AMC” for “Boc-LLR-AMC”. An outline of the steps: as §1
Assay [5] relates to HeLa. The assay can be described thus: Cell cycle arrest in human HeLa cells assessed as accumulation at S phase at 1 uM after 24 hrs by flow cytometry (reference value: 30 +/- 0.46%). It counts as functional.
In assay [6] the test system is HeLa. Put plainly: Induction of apoptosis in human HeLa cells at 10 uM incubated for 12 hrs using annexin V-FITC and propidiun iodide staining based flow cytometry (reference value: 2.6 +/- 0.14%). It counts as functional. An outline of the steps:
(§2)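 HeLa cells treated for 12 h, then stained with annexin V-FITC and propidium iodide; apoptosis measured by flow cytometry. Values are mean ± sd of triplicate samples.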

Assay [7] relates to HeLa. The assay can be described thus: Cell cycle arrest in human HeLa cells assessed as accumulation at S phase at 10 uM after 24 hrs by flow cytometry (reference value: 30 +/- 0.46%). It counts as functional.
For assay [8], the system named is HeLa. The assay can be described thus: Cell cycle arrest in human HeLa cells assessed as accumulation at G1 phase at 1 uM after 24 hrs by flow cytometry (reference value: 56.4 +/- 0.39%). It counts as functional.
For assay [9], the system named is HeLa. The assay can be described thus: Cell cycle arrest in human HeLa cells assessed as accumulation at G1 phase at 10 uM after 24 hrs by flow cytometry (reference value: 56.4 +/- 0.39%). The class given is functional.
Assay [10] relates to HeLa. The assay can be described thus: Induction of apoptosis in human HeLa cells at 1 uM incubated for 12 hrs using annexin V-FITC and propidiun iodide staining based flow cytometry (reference value: 2.6 +/- 0.14%). The class given is functional. An outline of the steps: as §2
Assay [11] has as its system HeLa. The assay can be described thus: Cell cycle arrest in human HeLa cells assessed as accumulation at G2/M phase at 1 uM after 24 hrs by flow cytometry (reference value: 13.7 +/- 0.87%). It counts as functional.
Assay [12] concerns HeLa. Put plainly: Cell cycle arrest in human HeLa cells assessed as accumulation at G2/M phase at 10 uM after 24 hrs by flow cytometry (reference value: 13.7 +/- 0.87%). The class given is functional.
The nature of assay [13]: Antiproliferative activity against human HeLaS3 cells after 72 hrs. The conditions noted are these: HeLa S3, 72 h. It counts as functional, cell-based. An outline of the steps: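 HeLa cells were exposed to a range of compound concentrations for 72 h, and viability was then read by MTT assay. IC50 values are growth inhibition, reported as mean ± sd of triplicate samples.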

Assay [14] concerns HeLa. Put plainly: Cell cycle arrest in human HeLa cells assessed as accumulation at S phase at 0.1 uM after 24 hrs by flow cytometry (reference value: 30 +/- 0.46%). It counts as functional.
The subject of assay [15] is HeLa. Put plainly: Induction of apoptosis in human HeLa cells at 0.1 uM incubated for 12 hrs using annexin V-FITC and propidiun iodide staining based flow cytometry (reference value: 2.6 +/- 0.14%). It counts as functional. An outline of the steps:
as §2

Assay [16] deals with HeLa. Put plainly: Cell cycle arrest in human HeLa cells assessed as accumulation at G2/M phase at 0.1 uM after 24 hrs by flow cytometry (reference value: 13.7 +/- 0.87%). The class given is functional.
The subject of assay [17] is HeLa. The assay can be described thus: Cell cycle arrest in human HeLa cells assessed as accumulation at G1 phase at 0.1 uM after 24 hrs by flow cytometry (reference value: 56.4 +/- 0.39%). The class given is functional.

Structures are written as SMILES. Where a SMILES comes first, the peptide text is derived from it. The star is where a group is joined. Cbz = O=C(OCc1ccccc1)* A value given as a limit tells only on which side of the number the result lay.

For `CC(C)C[C@H](NC(=O)CC[C@H](NC(=O)[C@H](CC(C)C)NC(=O)OC(C)(C)C)C(=O)NCc1ccc2ccccc2c1)B(O)O`, the IC50 was 0.79 µM with HeLa [1], more than 10 µM in assay [2], 1.5 µM in assay [3] and more than 10 µM in assay [4].

Consider `CC(C)C[C@H](NC(=O)CC[C@H](NC(=O)CNC(=O)OC(C)(C)C)C(=O)NCc1ccc2ccccc2c1)B(O)O`, for which the Activity is recorded as 16.4% with HeLa [5]; 15.2% in the assay with HeLa [6]; 14.4% in the assay on HeLa [7]; 57.7% with HeLa [8]; 23% with HeLa [9]; 12.9% in the assay on HeLa [10]. Moreover, the Activity is listed as 26% in the assay with HeLa [11] and 62.6% with HeLa [12]. Moreover, the IC50 was 0.35 µM in the assay with HeLa [1], 8.54 µM in assay [2], 0.28 µM in assay [3] and more than 10 µM in assay [4].

As for `CC(C)C[C@H](NC(=O)C[C@H](NC(=O)OC(C)(C)C)C(=O)NCc1ccc2ccccc2c1)B(O)O`, the IC50 with HeLa [1] was more than 10 µM; in assay [2], more than 10 µM; in assay [3] it was 4.51 µM; in assay [4], more than 10 µM.

Regarding `CC[C@H](C)[C@@H]1C(=O)O[C@H]1C(=O)N[C@H]1C[C@H]1C[C@H](NC(=O)[C@H](C)N)C(=O)O` [BELACTOSIN A], in assay [13], half-maximal inhibition (IC50) required 51 µM.

On to `CC(C)C[C@H](NC(=O)[C@H](Cc1ccccc1)NC(=O)c1cnccn1)B(O)O` [BORTEZOMIB], for which the IC50 in the assay with HeLa [1] is 0.02 µM; in assay [2], 0.68 µM; in [3], 0.02 µM; in assay [4], more than 10 µM. Moreover, the Activity in the assay with HeLa [14] was 15.9%; with HeLa [15], 14.5%; in the assay on HeLa [16], 69.6%; in the assay on HeLa [17], 14.6%.

Regarding `CC(C)C[C@H](NC(=O)CC[C@H](NC(=O)OC(C)(C)C)C(=O)NCc1ccc2ccccc2c1)B(O)O`, the IC50 (in the assay on HeLa [1]; in assay [2]; in assay [3]; in assay [4]) was more than 10 µM each time.

As to `CC(C)C[C@@H](C=O)NC(=O)[C@H](CC(C)C)NC(=O)[C@H](CC(C)C)NC(=O)OCc1ccccc1` [MG-132] (Cbz-Leu-Leu-Leu-aldehyde), the IC50 in [2] is 7.23 µM; in assay [3], 0.07 µM; in assay [4], more than 10 µM.

Turning to `CC(C)C[C@H](NC(=O)CC[C@H](NC(=O)[C@H](C)NC(=O)OC(C)(C)C)C(=O)NCc1ccc2ccccc2c1)B(O)O`, the IC50 is 2.35 µM with HeLa [1], 9.84 µM in [2], 0.84 µM in assay [3] and more than 10 µM in assay [4].

As for `CC(C)C[C@H](NC(=O)CCC[C@H](NC(=O)[C@H](C)NC(=O)OC(C)(C)C)C(=O)NCc1ccc2ccccc2c1)B(O)O`, the IC50 in the assay with HeLa [1] is more than 10 µM; in assay [2], more than 10 µM; in assay [3], 4.28 µM; in assay [4] it was more than 10 µM.

`CC(C)C[C@H](NC(=O)CC[C@H](NC(=O)CNC(=O)OC(C)(C)C)C(=O)NCc1ccccc1)B(O)O`: the Activity with HeLa [5] amounted to 30.7%; with HeLa [6], 11.7%; in the assay on HeLa [7], 30.7%; in the assay with HeLa [8], 56.2%; in the assay on HeLa [9], 43.2%; with HeLa [10] it was 7.6%. Besides, the Activity with HeLa [11] is on record as 13.1%; with HeLa [12], 26%. The IC50 with HeLa [1] is 5.11 µM; in assay [2] it was more than 10 µM; in assay [3] it was 0.54 µM; in [4], more than 10 µM.

`CC(C)C[C@H](NC(=O)CCC[C@H](NC(=O)CNC(=O)OC(C)(C)C)C(=O)NCc1ccc2ccccc2c1)B(O)O`: the IC50 in the assay on HeLa [1] is more than 10 µM; in [2] it was more than 10 µM; in assay [3], 2.74 µM; in [4], more than 10 µM.

Take `CC(C)C[C@H](NC(=O)CC[C@H](NC(=O)[C@H](Cc1ccccc1)NC(=O)OC(C)(C)C)C(=O)NCc1ccc2ccccc2c1)B(O)O`: the IC50 in the assay with HeLa [1] was 0.66 µM; in assay [2], more than 10 µM; in assay [3] it was 1.47 µM; in assay [4], more than 10 µM.

Consider `CC[C@H](C)[C@@H]1C(=O)O[C@H]1C(=O)NCCC[C@H](NC(=O)[C@H](C)N)C(=O)O` [BELACTOSIN C], for which the IC50 in assay [13] was 200 µM.

Regarding `CC(C)C[C@H](NC(=O)CCC[C@H](NC(=O)OC(C)(C)C)C(=O)NCc1ccc2ccccc2c1)B(O)O`, the IC50 with HeLa [1] was more than 10 µM; in assay [2] it was more than 10 µM; in [3] it was 4.12 µM; in [4], more than 10 µM.
